Data taken from ChEMBL document CHEMBL1938334, “Quinoline tricyclic derivatives. Design, synthesis and evaluation of the antiviral activity of three new classes of RNA-dependent RNA polymerase inhibitors” (Bioorg Med Chem, 2011).

Tests used:
[1] = Cytotoxicity against human MT4 cells after 96 hrs by MTT assay; assay type: cell-based
Procedure, shortened: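 Exponentially growing MT-4 cells seeded at 1×10^5 cells/mL in RPMI-1640 with 10% FBS, penicillin and streptomycin. Incubated with serial compound dilutions at 37 °C, 5% CO2 for 96 h; viability by MTT. CC50 by linear regression relative to untreated controls; mean of three independent determinations.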

[2] = tested on: Human immunodeficiency virus 1; assay: Antiviral activity against HIV1 3B infected in human MT4 cells assessed as inhibition of virus-induced cytopathogenicity after 4 days by MTT assay; assay type: functional, organism-based; conditions: Human immunodeficiency virus 1, 3B, MT4, 96 h
Procedure, shortened: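 MT-4 cells (1×10^4 per well) were infected with HIV-1 IIIB at 100 CCID50, m.o.i. 0.01, together with serial compound dilutions. Viability was read by MTT after 4 days at 37 °C. EC50 was taken by linear regression versus untreated controls. Mean of three determinations.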

[3] = Cytotoxicity against MDBK cells after 48 to 96 hrs by MTT assay; assay type: cell-based, Bos taurus; conditions: cattle
Procedure, shortened: (§1)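 MDBK seeded at 6×10^5 and BHK at 1×10^6 cells/mL in MEM-Earle's with L-glutamine, 1 mM pyruvate, kanamycin, plus 10% horse serum (MDBK) or 10% FBS (BHK). Cells were grown at 37 °C, 5% CO2 with serial compound dilutions (DMSO stocks diluted in medium). Viability by MTT after 48–96 h. CC50 was taken by linear regression versus untreated controls; three independent determinations.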

[4] = Antiviral activity against Bovine viral diarrhea virus 1-NADL infected in MDBK cells assessed as inhibition of virus-induced cytopathogenicity after 3 to 4 days by MTT assay; assay type: functional, cell-based; conditions: Bovine viral diarrhea virus isolates and strains
Procedure, shortened: (§2)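 Host cells were seeded in 96-well plates at 3×10^4 cells/well (MDBK) or 5×10^4 cells/well (BHK-21) and grown to confluent monolayers overnight. They were infected at m.o.i. 0.01 in maintenance MEM with 0.5% inactivated FBS. Serial compound dilutions were added after 1 h. Viability was read by MTT after 3–4 days at 37 °C. EC50 was taken by linear regression against untreated controls. Mean of three determinations.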

[5] = Cytotoxicity against BHK21 cells after 48 to 96 hrs by MTT assay; assay type: cell-based, Mesocricetus auratus, BHK-21; conditions: hamster; procedure, shortened: as §1
Yellow fever virus = assay: Antiviral activity against Yellow fever virus 17D Stamaril Pasteur J07B01 infected in hamster BHK21 cells assessed as inhibition of virus-induced cytopathogenicity after 3 to 4 days by MTT assay; assay type: functional, cell-based; conditions: Stamaril Pasteur J07B01, BHK-21; procedure, shortened: as §2
Reovirus sp. = assay: Antiviral activity against Reovirus type-1 3651 infected in hamster BHK21 cells assessed as inhibition of virus-induced cytopathogenicity after 3 to 4 days by MTT assay; assay type: functional, organism-based; conditions: Reovirus sp., 3651, BHK-21; procedure, shortened: as §2
[6] = Cytotoxicity against african green monkey Vero 76 cells after 48 to 96 hrs by crystal violet staining; assay type: cell-based; conditions: chlorocebus sabaeus
Procedure, shortened: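 Vero-76 cells were seeded at 4×10^5 cells/mL in D-MEM with L-glutamine, kanamycin and 10% FBS, then exposed to serial compound dilutions at 37 °C, 5% CO2 for 48–96 h. Viability was read by crystal violet staining. 50% cytotoxic concentration by linear regression relative to untreated controls; mean of three independent determinations.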

Coxsackievirus B5 = assay: Antiviral activity against Human coxsackievirus B5 Ohio-1 infected in african green monkey Vero 76 cells assessed as reduction of virus-induced plaque formation after 3 days using crystal violet staining; assay type: functional, organism-based; conditions: Enterovirus B, Ohio-1, Vero, 72 h
Poliovirus 1 = assay: Antiviral activity against Human poliovirus 1 strain Sabin Chat infected in african green monkey Vero 76 cells assessed as virus-induced reduction of plaque formation after 2 days using crystal violet staining; assay type: functional, cell-based; conditions: Enterovirus C, 48 h
Human orthopneumovirus = assay: Antiviral activity against Human respiratory syncytial virus A2 infected in african green monkey Vero 76 cells assessed as reduction of virus-induced plaque formation after 5 days using crystal violet staining; assay type: functional, organism-based; conditions: 120 h
[7] = tested on: Vesicular stomatitis Indiana virus; assay: Antiviral activity against clinical isolate Vesicular stomatitis Indiana virus infected in african green monkey Vero 76 cells assessed as reduction of virus-induced plaque formation after 2 days using crystal violet staining; assay type: functional, organism-based; conditions: 48 h
[8] = Antiviral activity against Vaccinia virus Lister Elstree infected in african green monkey Vero 76 cells assessed as reduction of virus-induced plaque formation after 3 days using crystal violet staining; assay type: functional, cell-based; conditions: 72 h
Human alphaherpesvirus 1 = assay: Antiviral activity against Human herpesvirus 1 strain KOS infected in african green monkey Vero 76 cells assessed as reduction of virus-induced plaque formation after 3 days using crystal violet staining; assay type: functional, organism-based; conditions: Human alphaherpesvirus 1, KOS, 72 h

| SMILES | CC50 at 96 h [1] [µM] | EC50 [2] [µM] | CC50 [3] [µM] | EC50 [4] [µM] | CC50 [5] [µM] | EC50 (Yellow fever virus) [µM] | EC50 (Reovirus sp.) [µM] | CC50 [6] [µM] | EC50 (Coxsackievirus B5) [µM] | EC50 (Poliovirus 1) [µM] | EC50 (Human orthopneumovirus) [µM] | EC50 [7] [µM] | EC50 [8] [µM] | EC50 (Human alphaherpesvirus 1) [µM] |
| --- | --- | --- | --- | --- | --- | --- | --- | --- | --- | --- | --- | --- | --- | --- |
| Clc1c2ncccc2cc2nc(C3CCCCC3)[nH]c12 | 57 | > 57 | 73 | 19 | 26 | > 26 | > 26 | > 100 | 43 | 80 | > 100 | ≥ 100 | ≥ 100 | > 100 |
| Clc1c2ncccc2cc2ncc(-c3ccccc3)nc12 | > 100 | > 100 | > 100 | 18 | > 100 | > 100 | > 100 | > 100 | > 100 | > 100 | > 100 | > 100 | > 100 | > 100 |
| O=[N+]([O-])c1c2cccnc2c(Cl)c2[nH]nnc12 | > 100 | > 100 | > 100 | 23 | > 100 | > 100 | > 100 | > 100 | > 100 | > 100 | > 100 | > 100 | > 100 | > 100 |
| Clc1c2ncccc2cc2nn[nH]c12 | > 100 | > 100 | > 100 | > 100 | > 100 | > 100 | > 100 | > 100 | > 100 | > 100 | > 100 | > 100 | > 100 | > 100 |
| Clc1c2ncccc2cc2nccnc12 | 82 | > 82 | 6.5 | > 6.5 | 70 | > 70 | > 70 | 90 | 50 | > 90 | > 90 | > 90 | 57 | 90 |
| CC(C)c1nc2c(Cl)c3ncccc3cc2[nH]c1=O | 100 | > 100 | > 100 | 100 | > 100 | > 100 | > 100 | > 100 | > 100 | > 100 | > 100 | > 100 | > 100 | > 100 |
| c1ccc(-c2ccc(-c3nc4cc5cccnc5cc4[nH]3)cc2)cc1 | 8 | > 8 | ≥ 100 | 60 | 20 | > 20 | > 20 | 80 | 3 | > 80 | > 80 | > 80 | > 80 | > 80 |
| Clc1c2ncccc2cc2nc(-c3ccccc3)c(-c3ccccc3)nc12 | > 100 | > 100 | > 100 | > 100 | > 100 | > 100 | > 100 | > 100 | > 100 | > 100 | > 100 | > 100 | > 100 | > 100 |
| O=c1[nH]c2c(Cl)c3ncccc3cc2nc1-c1ccccc1 | 61 | > 61 | > 100 | 5 | > 100 | > 100 | 100 | > 100 | > 100 | > 100 | > 100 | 100 | 39 | > 100 |
| O=C(CCl)Cn1nnc2c(Cl)c3ncccc3cc21 | 21 | > 21 | 53 | > 53 | 85 | > 85 | > 85 | > 100 | > 100 | > 100 | > 100 | > 100 | > 100 | > 100 |
| Oc1ccnc2c(Cl)c3nccnc3cc12 | 42 | > 42 | 63 | > 63 | 85 | > 85 | > 85 | 90 | > 90 | > 90 | > 90 | > 90 | > 90 | 90 |
| O=c1[nH]c2cc3c(O)ccnc3c(Cl)c2nc1-c1ccccc1 | > 100 | > 100 | > 100 | 100 | > 100 | > 100 | > 100 | ≥ 100 | > 100 | > 100 | > 100 | > 100 | > 100 | ≥ 100 |
| CCOC(=O)C(C)c1nc2cc3cccnc3c(Cl)c2[nH]c1=O (configuration not stated) | 59 | > 59 | > 100 | 19 | > 100 | > 100 | > 100 | > 100 | > 100 | ≥ 100 | > 100 | ≥ 100 | > 100 | ≥ 100 |
| Clc1c2ncccc2cc2nc(CBr)c(CBr)nc12 | 16 | > 16 | 20 | > 20 | > 100 | > 100 | > 100 | > 100 | > 100 | > 100 | > 100 | > 100 | > 100 | > 100 |
| c1cnc2cc3[nH]nnc3cc2c1 | 40 | > 40 | > 100 | > 100 | > 100 | > 100 | > 100 | > 100 | > 100 | > 100 | > 100 | > 100 | > 100 | > 100 |
| Nc1ccc(-c2nc3cc4cccnc4c(Cl)c3[nH]2)cc1 | 15 | > 15 | 45 | 10 | 42 | > 42 | > 42 | > 100 | 78 | > 100 | > 100 | > 100 | > 100 | > 100 |
| CCOC(=O)C(C)c1nc2c(Cl)c3ncccc3cc2[nH]c1=O (configuration not stated) | 11 | > 11 | > 100 | 10 | 75 | 50 | > 75 | > 100 | > 100 | > 100 | 62 | > 100 | > 100 | > 100 |
| O=C(CCl)Cn1nnc2cc3cccnc3c(Cl)c21 | 23 | > 23 | 21 | > 21 | 65 | > 65 | > 65 | > 100 | > 100 | > 100 | > 100 | > 100 | > 100 | > 100 |
